Measurements published in article PMC3787694 (Biochimica et biophysica acta, 2010).
Where a name gives a salt, the structure may show the parent alone. Read-outs that look alike come from different tables or passages of the source.

How the values were obtained:
[1] = molecular target: human fetal muscle AChR (α1β1γδ) in TE671 cells (Homo sapiens, UniProt P02708+P07510+P11230+Q07001); type: cell-based
α3β4 AChR = settings: cited from earlier work
[2] = molecular target: Torpedo AChR ion channel ([3H]ibogaine site) (Tetronarce californica, UniProt P02710+P02712+P02714+P02718); assay: [3H]ibogaine competition binding to Torpedo AChRs
Sequence of Torpedo AChR ion channel ([3H]ibogaine site) (P02710 25-461): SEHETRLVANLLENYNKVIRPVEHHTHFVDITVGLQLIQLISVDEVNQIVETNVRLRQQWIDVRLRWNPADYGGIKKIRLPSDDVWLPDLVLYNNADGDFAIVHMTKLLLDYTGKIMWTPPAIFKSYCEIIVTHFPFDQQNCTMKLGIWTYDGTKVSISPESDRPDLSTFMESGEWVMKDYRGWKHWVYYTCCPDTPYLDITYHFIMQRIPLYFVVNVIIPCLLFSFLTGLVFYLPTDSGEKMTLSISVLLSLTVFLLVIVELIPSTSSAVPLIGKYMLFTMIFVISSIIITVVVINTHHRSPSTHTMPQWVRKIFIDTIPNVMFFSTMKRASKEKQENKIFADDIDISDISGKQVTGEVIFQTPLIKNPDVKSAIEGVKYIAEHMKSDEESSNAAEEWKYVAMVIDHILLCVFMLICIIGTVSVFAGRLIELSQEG
Sequence of Torpedo AChR ion channel ([3H]ibogaine site) (P02712 25-493): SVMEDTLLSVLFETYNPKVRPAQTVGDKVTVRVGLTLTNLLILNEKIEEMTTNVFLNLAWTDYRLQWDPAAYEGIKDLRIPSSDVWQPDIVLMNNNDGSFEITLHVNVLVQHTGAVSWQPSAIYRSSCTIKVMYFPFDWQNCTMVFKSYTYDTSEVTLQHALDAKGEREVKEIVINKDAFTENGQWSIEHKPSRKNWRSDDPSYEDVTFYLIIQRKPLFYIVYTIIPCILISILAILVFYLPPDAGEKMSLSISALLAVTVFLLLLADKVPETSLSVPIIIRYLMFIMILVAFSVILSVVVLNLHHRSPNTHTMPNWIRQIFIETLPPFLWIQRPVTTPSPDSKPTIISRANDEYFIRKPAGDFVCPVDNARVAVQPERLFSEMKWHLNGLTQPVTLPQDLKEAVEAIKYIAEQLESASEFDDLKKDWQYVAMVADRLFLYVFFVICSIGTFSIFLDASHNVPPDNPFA
Sequence of Torpedo AChR ion channel ([3H]ibogaine site) (P02714 18-506): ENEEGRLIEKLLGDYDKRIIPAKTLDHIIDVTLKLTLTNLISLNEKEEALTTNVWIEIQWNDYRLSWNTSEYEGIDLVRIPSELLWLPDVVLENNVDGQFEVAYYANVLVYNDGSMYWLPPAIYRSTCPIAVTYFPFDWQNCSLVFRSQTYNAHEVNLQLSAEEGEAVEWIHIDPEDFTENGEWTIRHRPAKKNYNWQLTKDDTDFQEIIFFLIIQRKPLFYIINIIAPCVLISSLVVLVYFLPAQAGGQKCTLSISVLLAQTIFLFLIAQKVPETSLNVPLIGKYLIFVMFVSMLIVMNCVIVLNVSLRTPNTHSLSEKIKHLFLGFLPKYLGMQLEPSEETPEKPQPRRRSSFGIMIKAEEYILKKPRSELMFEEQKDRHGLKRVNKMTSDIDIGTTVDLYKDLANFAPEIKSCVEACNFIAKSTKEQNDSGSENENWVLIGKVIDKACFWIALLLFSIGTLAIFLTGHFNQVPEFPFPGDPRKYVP
Sequence of Torpedo AChR ion channel ([3H]ibogaine site) (P02718 22-522): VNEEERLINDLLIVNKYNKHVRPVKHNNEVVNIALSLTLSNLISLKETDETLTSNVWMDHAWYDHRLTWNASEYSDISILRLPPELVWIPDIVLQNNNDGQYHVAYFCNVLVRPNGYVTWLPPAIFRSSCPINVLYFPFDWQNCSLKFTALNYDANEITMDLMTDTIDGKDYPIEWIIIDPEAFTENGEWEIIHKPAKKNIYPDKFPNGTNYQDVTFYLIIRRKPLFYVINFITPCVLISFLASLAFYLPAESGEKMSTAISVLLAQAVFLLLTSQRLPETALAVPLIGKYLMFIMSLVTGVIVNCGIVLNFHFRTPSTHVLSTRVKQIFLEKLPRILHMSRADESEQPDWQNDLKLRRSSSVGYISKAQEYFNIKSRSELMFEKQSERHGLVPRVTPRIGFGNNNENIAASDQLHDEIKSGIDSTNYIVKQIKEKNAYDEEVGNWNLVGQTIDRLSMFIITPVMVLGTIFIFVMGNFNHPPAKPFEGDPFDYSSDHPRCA

[3] = molecular target: T1, Torpedo AChR (immobilized) (Tetronarce californica, UniProt P02710+P02712+P02714+P02718); assay: Thermodynamic parameters by non-linear chromatography; type: binding; settings: for Ea (drug dissociation): Arrhenius plot; for ΔG^20: Eq. (8), 293K; for ΔH^+: Eq. (10); for ΔH°: van't Hoff 10-25 °C
T1 sequence (P02718 22-522): as above
T1 sequence (P02712 25-493): as the sequence (P02712 25-493) above
T1 sequence (P02714 18-506): as the sequence (P02714 18-506) above
T1 sequence (P02710 25-461): as the sequence (P02710 25-461) above

Torpedo AChR [4] = molecular target: T2, Torpedo AChR (Tetronarce californica, UniProt P02710+P02712+P02714+P02718); assay: Equilibrium binding of [3H]18-MC to Torpedo AChR native membranes
T2 sequence (P02710 25-461): as above
T2 sequence (P02712 25-493): as the sequence (P02712 25-493) above
T2 sequence (P02714 18-506): as the sequence (P02714 18-506) above
T2 sequence (P02718 22-522): as the sequence (P02718 22-522) above
In short: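 [3H]18-MC plus unlabelled ligand was added at 0.07–1.2 μM for 2 h at RT, then filtered. Nonspecific binding was measured with 100 μM unlabelled ligand. Kd was taken from the Rosenthal-Scatchard slope and sites/AChR from its x-intercept.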

[5] = molecular target: Torpedo AChR ion channel ([3H]18-MC site) (Tetronarce californica, UniProt P02710+P02712+P02714+P02718); type: binding; settings: for Ki / nH / ΔG: [3H]18-MC; for ΔG: 298K
Sequence of Torpedo AChR ion channel ([3H]18-MC site) (P02710 25-461): as the sequence (P02710 25-461) above
Sequence of Torpedo AChR ion channel ([3H]18-MC site) (P02712 25-493): as the sequence (P02712 25-493) above
Sequence of Torpedo AChR ion channel ([3H]18-MC site) (P02714 18-506): as the sequence (P02714 18-506) above
Sequence of Torpedo AChR ion channel ([3H]18-MC site) (P02718 22-522): as the sequence (P02718 22-522) above

[6] = molecular target: Torpedo AChR ion channel ([3H]TCP site) (Tetronarce californica, UniProt P02710+P02712+P02714+P02718); assay: [3H]TCP competition binding to Torpedo AChRs in different conformational states; settings: for Ki / nH / ΔG: [3H]TCP; for ΔG: 298K
Sequence of Torpedo AChR ion channel ([3H]TCP site) (P02710 25-461): as the sequence (P02710 25-461) above
Sequence of Torpedo AChR ion channel ([3H]TCP site) (P02712 25-493): as the sequence (P02712 25-493) above
Sequence of Torpedo AChR ion channel ([3H]TCP site) (P02714 18-506): as the sequence (P02714 18-506) above
Sequence of Torpedo AChR ion channel ([3H]TCP site) (P02718 22-522): as the sequence (P02718 22-522) above

[7] = molecular target: T1, Torpedo AChR (immobilized); assay: Binding kinetics by non-linear chromatography on CMAC-Torpedo AChR column; settings: for Kd: Ka; for koff: 20 °C; for ΔG^20: Eq. (4); for kon: kon=koff·Ka
α4β2 AChR = settings: read-out: inhibitory potency; cited from earlier work
Torpedo AChR [8] = molecular target: T2, Torpedo AChR; assay: biochemical; type: binding; settings: for apparent nH: [3H]cytisine binding enhancement; for fractional occupancy (θ): calculated with Eq. (2)
Torpedo AChR [9] = settings: cited from earlier work
AChR = settings: cited from earlier work
Torpedo AChR [10] = settings: cited from earlier work; remark: listed apart in the source
[11] = epibatidine treated column (desensitized state)
[12] = α-BTx treated column (resting state)
[13] = 5 min pre-incubation IC50 comparison

Sequence of human fetal muscle AChR (α1β1γδ) in TE671 cells (P02708 21-457): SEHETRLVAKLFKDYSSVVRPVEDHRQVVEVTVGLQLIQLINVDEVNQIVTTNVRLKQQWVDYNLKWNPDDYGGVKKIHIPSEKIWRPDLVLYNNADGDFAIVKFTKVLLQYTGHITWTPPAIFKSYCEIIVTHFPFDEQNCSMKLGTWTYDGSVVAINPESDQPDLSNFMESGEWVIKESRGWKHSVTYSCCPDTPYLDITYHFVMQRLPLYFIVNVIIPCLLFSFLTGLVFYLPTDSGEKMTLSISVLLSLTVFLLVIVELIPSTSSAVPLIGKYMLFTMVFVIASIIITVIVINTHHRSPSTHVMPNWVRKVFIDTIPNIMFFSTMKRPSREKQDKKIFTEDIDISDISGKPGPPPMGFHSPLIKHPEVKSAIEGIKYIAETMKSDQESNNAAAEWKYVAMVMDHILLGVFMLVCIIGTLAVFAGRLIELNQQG
Sequence of human fetal muscle AChR (α1β1γδ) in TE671 cells (Q07001 22-517): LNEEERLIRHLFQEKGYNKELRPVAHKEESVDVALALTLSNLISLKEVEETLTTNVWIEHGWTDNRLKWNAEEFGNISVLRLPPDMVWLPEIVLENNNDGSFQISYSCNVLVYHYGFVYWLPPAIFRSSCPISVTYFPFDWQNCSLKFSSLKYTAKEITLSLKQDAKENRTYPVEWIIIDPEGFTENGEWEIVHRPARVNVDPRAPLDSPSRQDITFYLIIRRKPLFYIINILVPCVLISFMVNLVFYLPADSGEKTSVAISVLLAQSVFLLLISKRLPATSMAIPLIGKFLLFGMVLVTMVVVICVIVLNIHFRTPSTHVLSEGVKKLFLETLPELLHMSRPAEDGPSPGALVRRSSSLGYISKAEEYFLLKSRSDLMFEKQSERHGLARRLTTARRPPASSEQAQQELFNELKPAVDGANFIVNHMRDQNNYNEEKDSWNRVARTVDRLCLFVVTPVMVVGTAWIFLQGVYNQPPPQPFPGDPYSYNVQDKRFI
Sequence of human fetal muscle AChR (α1β1γδ) in TE671 cells (P11230 24-501): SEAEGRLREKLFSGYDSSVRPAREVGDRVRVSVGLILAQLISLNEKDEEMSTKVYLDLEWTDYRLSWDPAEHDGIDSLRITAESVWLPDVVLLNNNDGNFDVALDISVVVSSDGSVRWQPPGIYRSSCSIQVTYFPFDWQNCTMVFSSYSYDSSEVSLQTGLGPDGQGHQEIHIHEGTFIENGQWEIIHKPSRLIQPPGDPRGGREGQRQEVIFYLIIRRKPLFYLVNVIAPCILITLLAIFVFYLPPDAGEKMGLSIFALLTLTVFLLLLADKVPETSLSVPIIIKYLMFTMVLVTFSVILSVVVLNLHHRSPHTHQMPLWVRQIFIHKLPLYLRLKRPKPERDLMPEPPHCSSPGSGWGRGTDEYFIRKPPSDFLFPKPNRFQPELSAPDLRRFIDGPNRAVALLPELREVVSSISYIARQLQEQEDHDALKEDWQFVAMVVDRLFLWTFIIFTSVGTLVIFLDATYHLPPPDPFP
Sequence of human fetal muscle AChR (α1β1γδ) in TE671 cells (P07510 23-517): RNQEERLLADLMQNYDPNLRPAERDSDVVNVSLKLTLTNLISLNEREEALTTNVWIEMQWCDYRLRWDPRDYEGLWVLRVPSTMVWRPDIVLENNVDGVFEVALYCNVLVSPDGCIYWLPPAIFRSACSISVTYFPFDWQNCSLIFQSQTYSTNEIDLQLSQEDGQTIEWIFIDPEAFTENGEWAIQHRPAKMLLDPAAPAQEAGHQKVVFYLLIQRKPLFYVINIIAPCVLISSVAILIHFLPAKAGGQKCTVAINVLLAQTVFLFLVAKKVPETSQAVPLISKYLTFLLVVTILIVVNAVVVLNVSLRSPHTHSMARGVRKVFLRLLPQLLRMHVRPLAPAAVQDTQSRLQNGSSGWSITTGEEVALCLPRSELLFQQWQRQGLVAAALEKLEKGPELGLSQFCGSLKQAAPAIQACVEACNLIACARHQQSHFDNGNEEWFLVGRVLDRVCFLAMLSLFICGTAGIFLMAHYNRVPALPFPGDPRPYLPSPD

## Clc1ccc(C2CC3CCC2N3)cn1 (racemic) [(±)-epibatidine, reference compound]
[1]; agonist activation
  nH of activation: 1.23 ±0.06

## COCC[C@H]1CC2CN3CCc4c([nH]c5ccccc45)[C@](C(=O)OC)(C2)[C@H]13 [18-MC, 18-methoxycoronaridine]
α3β4 AChR
  IC50: 0.75 to 0.9 µM
[2]
  Ki: 0.61 ± 0.08 µM
[2]; [3H]ibogaine, desensitized/CCh-bound state
  nH: 1.02 ±0.13
[2]; [3H]ibogaine, desensitized/CCh-bound state, 298K
  ΔG: -35.5 ± 0.3 kJ/mol
[2]; both conformational states (so in the source)
  inhibition of the specific binding of [3H]ibogaine: ~100%
[3]; desensitized AChR
  enthalpic contribution relative to the entropic contribution: more than 2 fold
[3]; [11]
  −TΔS°: -11.2 ± 1.2 kJ/mol
  Ea (drug dissociation): 22.4 ± 1.5 kJ/mol
  ΔG^20: -36.3 ± 1.4 kJ/mol
  ΔH^+: 20.0 ± 1.5 kJ/mol
  ΔH°: -25.0 ± 1.1 kJ/mol
[3]; [12]
  −TΔS°: -15.5 ± 1.1 kJ/mol
  Ea (drug dissociation): 16.4 ± 0.7 kJ/mol
  ΔG^20: -34.0 ± 1.4 kJ/mol
  ΔH^+: 13.9 ± 0.7 kJ/mol
  ΔH°: -18.5 ± 1.1 kJ/mol
Torpedo AChR [4]
  Kd: 0.23 ± 0.04 µM
[5]; desensitized/CCh-bound state
  Ki: 0.47 ± 0.03 µM
  nH: 1.02 ±0.06
  ΔG: -36.1 ± 0.2 kJ/mol
[5]; resting/α-BTx-bound state
  Ki: 1 ± 0.1 µM
  nH: 0.70 ± 0.05
  ΔG: -34.3 ± 0.3 kJ/mol
[5]; [3H]18-MC competition
  fold higher affinity for the desensitized AChR compared to the resting AChR: ~2 fold
[1]; 4 or 24 h vs 5 min pre-incubation
  increase of potency by longer pre-incubation periods: ~2 fold
[1]; [13]
  fold more potent than PCP: ~4 fold
  fold more potent than ibogaine: ~2 fold
[1]; pre-incubation 5 min
  nH (Hill coefficient): 1.56 ±0.15
[1]; pre-incubation 240 min
  nH (Hill coefficient): 1.90 ±0.20
[1]; pre-incubation 1440 min
  nH (Hill coefficient): 1.61 ±0.13
[1]; pre-treatment with 1, 10 and 100 μM
  manner of inhibition of hα1β1γδ AChR: dose dependent and noncompetitive manner
[6]; desensitized/CCh-bound state
  Ki: 0.17 ± 0.01 µM
  nH: 1.11 ±0.07
  ΔG: -38.6 ± 0.1 kJ/mol
[6]; resting/α-BTx-bound state
  Ki: 1.4 ± 0.1 µM
  nH: 0.89 ± 0.06
  ΔG: -33.4 ± 0.2 kJ/mol
[6]; [3H]TCP binding site
  fold higher affinity in the desensitized AChR than in the resting AChR: ~8 fold
[6]; both conformational states
  inhibition of the specific binding of [3H]TCP: ~100%
[7]; [11]
  Kd: 0.337 µM
  koff: 0.077 ± 0.001 s⁻¹
  ΔG^20: -36.3 ± 0.1 kJ/mol
  kon: 228000 ± 3000 M⁻¹ s⁻¹
[7]; [12]
  Kd: 0.885 µM
  koff: 0.109 ± 0.005 s⁻¹
  ΔG^20: -33.9 ± 0.1 kJ/mol
  kon: 123000 ± 2000 M⁻¹ s⁻¹
α4β2 AChR
  IC50: > 20 µM
Torpedo AChR [8]
  EC50: 0.3 ± 0.1 µM
  fold more potent than ibogaine to induce AChR desensitization: ~90 fold
  apparent nH: 0.81±0.20

## c1ccc(C2(N3CCCCC3)CCCCC2)cc1 [PCP, phencyclidine]
[5]; desensitized/CCh-bound state
  Ki: 0.41 ± 0.03 µM
  nH: 0.76 ± 0.03
  ΔG: -36.4 ± 0.1 kJ/mol
[5]; resting/α-BTx-bound state
  Ki: 0.73 ± 0.05 µM
  nH: 0.88 ± 0.05
  ΔG: -35.0 ± 0.2 kJ/mol
[5]; both conformational states
  inhibition of the specific binding of [3H]18-MC: ~100%
[1]; pre-incubation 5 min
  nH (Hill coefficient): 2.30 ±0.04

## c1csc(C2(N3CCCCC3)CCCCC2)c1 [[^3H]TCP, [Piperidyl-3,4-^3H(N)]-(N-(1-(2 thienyl)cyclohexyl)-3,4-piperidine)]
Torpedo AChR [9]; desensitized state
  Kd: 0.25 µM
Torpedo AChR [9]; resting state
  Kd: 0.83 µM

## [3H]c1cc([3H])c(=O)n2c1[C@H]1CNC[C@H](C1)C2 [[^3H]cytisine, [^3H]cytisine hydrochloride, reference compound]
Torpedo AChR [8]; bound to the desensitized AChR, 7.7 nM
  fractional occupancy (θ): ~0.017%
Torpedo AChR [8]; bound to the resting AChR, nH = 1, 7.7 nM
  fractional occupancy (θ): ~0.005%

## O=c1cccc2n1C[C@@H]1CNC[C@H]2C1 [cytisine]
AChR; desensitized state
  Ki: 0.45 µM
AChR; resting state
  Ki: 1.6 µM

## [^3H]18-Methoxycoronaridine [[^3H]18-MC]
Torpedo AChR [4]; desensitized/CCh-bound state
  stoichiometric ratio: 0.86 ± 0.13 binding sites/AChR
Torpedo AChR [4]; desensitized/CCh-bound state (1 mM CCh), Rosenthal-Scatchard plot
  Kd: 0.23 µM

## [^3H]Ibogaine
Torpedo AChR [10]
  Kd: 5.4 µM

## ibogaine
α3β4 AChR
  IC50: 0.22 µM
[5]; desensitized/CCh-bound state
  nH: 1.11 ±0.07
  ΔG: -28.7 ± 0.2 kJ/mol
[5]; resting/α-BTx-bound state
  nH: 1.04 ±0.08
  ΔG: -28.3 ± 0.2 kJ/mol
[1]; pre-incubation 5 min
  nH (Hill coefficient): 2.00 ±0.29
Torpedo AChR [8]
  apparent nH: 0.99±0.22
